Kir21 inh = blocks the mouse Kir2.1 inward-rectifier potassium channel; HEK293-Kir2.1, FluxOR thallium flux fluorescence; active compounds read low; B-score at 10 µM; P35561; AID 1672; hit rate 0.85% among 310,000;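 active = fluorescence ratio B-score at or below minus 3 SD of library scores, with starting-brightness B-score within 2 SD, cut at about -4.2 in these data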;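 note: channel flux triggered by added potassium and thallium sulfate stimulus; B-score of peak minus minimum fluorescence over baseline after thallium stimulus; more negative B-score means stronger Kir2.1 block with less thallium influx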
hERG protect = hERG (human) protection from proarrhythmic block. CHO-hERG, FluxOR thallium flux, dofetilide IC70 present. activation (rescue from dofetilide block), less the hit threshold, % at 10 µM. hit rate 0.51% among 310,000. AID 1511;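 active = activation above the mean of controls blocked by dofetilide plus 5 SD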;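 note: thallium influx through hERG after potassium depolarization seen as dye fluorescence rise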
KCNQ1 inh = human KCNQ1 channel inhibition. P51787. CHO-K1 KCNQ1, FluxOR thallium flux fluorescence; active compounds read high. B-score at 10 µM. hit rate 1.3% among 310,000;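 active = compounds whose thallium flux B-score, printed positive for inhibition, exceeds three library SD while starting fluorescence stays within three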;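 note: channel opened by potassium depolarization with thallium stimulus after 20 min compound exposure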
KCNK9 inh = inhibitors of human KCNK9 two-pore domain potassium channel; Q9NPC2; HEK293 KCNK9, FluxOR thallium flux fluorescence; active compounds read low; B-score at 10 µM; hit rate 1.2% among 310,000; AID 488922;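 active = ratio B-score over 3 SD below the library mean, with starting fluorescence within 5 SD of its mean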;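 note: negative B-score means less thallium flux so channel inhibition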
Target sequence (Q9NPC2 whole entry, looked up, the tested form may be a part): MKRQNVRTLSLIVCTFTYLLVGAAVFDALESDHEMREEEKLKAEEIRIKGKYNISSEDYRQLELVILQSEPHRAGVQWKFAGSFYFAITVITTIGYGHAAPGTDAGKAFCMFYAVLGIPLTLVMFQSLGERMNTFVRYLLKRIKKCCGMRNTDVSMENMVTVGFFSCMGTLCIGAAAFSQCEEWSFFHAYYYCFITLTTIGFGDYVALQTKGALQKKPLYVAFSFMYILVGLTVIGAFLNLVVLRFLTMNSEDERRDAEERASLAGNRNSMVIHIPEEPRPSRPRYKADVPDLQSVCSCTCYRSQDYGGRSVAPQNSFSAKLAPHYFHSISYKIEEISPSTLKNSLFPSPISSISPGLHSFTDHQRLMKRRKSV
KCNQ1 act = human KCNQ1 channel potentiation or activation | AID 2648 | P51787 | CHO-K1 KCNQ1, thallium flux FluxOR fluorescence; active compounds read high | hit rate 0.35% among 310,000 | B-score at 10 µM;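 active = fluorescence ratio B-score, a plate-corrected score, at least three library SD, with initial intensity B-score within 5 SD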
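Assay system: stable KCNQ1 CHO-K1 line; medium: assay buffer, equal DMSO in all wells; timing: 90 min dye loading and 20 min compound exposure, both at room temperature; technique: kinetic FluxOR thallium fluorescence, 10-s 1-Hz baseline, 110-s post-stimulus read; read-out basis: B score of baseline-normalized fluorescence ratio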
KCNK3 inh = human KCNK3 channel inhibition, primary screen | O14649 | CHO-KCNK3 thallium flux, FluxOR fluorescence; active compounds read low | B-score at 10 µM | hit rate 0.84% among 340,000 | AID 602410;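 active = B-score under library mean minus 4 SD, starting fluorescence ratio at most library mean plus 5 SD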;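 note: more negative B-score means stronger inhibition of thallium flux through KCNK3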
Target sequence (O14649 whole entry, looked up): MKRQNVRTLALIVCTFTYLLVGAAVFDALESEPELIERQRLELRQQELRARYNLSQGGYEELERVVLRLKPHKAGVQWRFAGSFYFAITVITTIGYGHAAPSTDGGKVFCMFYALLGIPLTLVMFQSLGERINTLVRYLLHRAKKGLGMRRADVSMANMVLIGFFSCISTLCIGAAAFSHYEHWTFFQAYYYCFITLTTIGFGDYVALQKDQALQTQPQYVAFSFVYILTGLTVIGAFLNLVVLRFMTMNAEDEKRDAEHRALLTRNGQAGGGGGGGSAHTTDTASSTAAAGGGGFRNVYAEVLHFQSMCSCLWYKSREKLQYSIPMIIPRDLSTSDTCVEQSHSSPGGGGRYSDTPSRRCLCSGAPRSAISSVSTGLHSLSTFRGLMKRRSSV
KCNK9 inh conf = confirmation of human KCNK9 potassium channel inhibitors. shares compounds with KCNK9 inh. HEK293 KCNK9 cells, FluxOR thallium flux fluorescence. inhibition, % at 10 µM. hit rate 43% among 4,900;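 active = thallium signal inhibited by more than 5 SD of the compound-free buffer control wells, on both duplicate plates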;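 note: 0% = assay buffer control wells without compound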
Kir2-1 spec = tests whether KCNK9 modulators also affect mouse Kir2.1; shares compounds with KCNK9 inh; Kir2.1 cells, FluxOR thallium flux fluorescence; inhibition, % at 10 µM; hit rate 4% among 4,900;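 active = thallium signal drop more than 5 SD beyond the mean of the no-compound control wells, seen in both duplicate plates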;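 note: signal is fluorescence rise after thallium addition divided by baseline fluorescence; plate controls were assay buffer only for no effect and full block by chlorpromazine control for full effect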
KCNK9 uninduced = second counter-screen for KCNK9 modulators: effect in non-induced cells. inhibition, % at 10 µM. hit rate 40% among 4,900. non-induced KCNK9-HEK293, FluxOR thallium flux. shares compounds with KCNK9 inh;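 active = thallium signal drop beyond 5 SD of the untreated control mean, on both duplicate plates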;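 note: plate controls were buffer only IC0 wells for no effect and SID17386958 at its maximal inhibitory level for full effect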
KCNK3 inh conf = confirmation of human KCNK3 two-pore domain potassium channel inhibitors; shares compounds with KCNK3 inh; CHO-KCNK3 thallium flux, FluxOR fluorescence; 0% buffer, 100% carvedilol maximal block; ratio percent of control, % at 10 µM; hit rate 99% among 2,400;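 active = ratio percent of control, averaged over triplicates, above buffer control mean plus 5 SD, cut at about 64% in these data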;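 note: ratio is the fluorescence rise from min to max over baseline after thallium stimulus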
KCNK3 noninduced = KCNK3 inhibitor counter-screen hit in non-induced cells. AID 651747. non-induced KCNK3 parental cells, FluxOR thallium flux; active compounds read low. hit rate 40% among 2,400. shares compounds with KCNK3 inh. thallium flux ratio (lower = more inhibition) at 10 µM;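 active = thallium flux ratio, averaged over three wells, more than 5 SD below the buffer control mean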;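 note: host cells are CHO cells without KCNK3 induction; ratio is peak minus trough fluorescence over baseline then normalized to buffer controls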
The depositor's hits bear a star; i = inactive; / = no result given. Most compounds without a hit are left out; they make up all but 3.7% or so of the library.

SMILES | Kir21 inh | hERG protect | KCNQ1 inh | KCNK9 inh | KCNQ1 act | KCNK3 inh | KCNK9 inh conf | Kir2-1 spec | KCNK9 uninduced | KCNK3 inh conf | KCNK3 noninduced
CN(C)c1ccc(/C=C2\CCC/C(=C\c3ccccc3)C2=O)cc1 | -1.1 | -9 | i | i | i | i | / | / | / | / | /
COC(=O)C(C)N(C(=O)c1ccc(C(=O)c2ccccc2)cc1)c1c(C)cccc1C (stereo not drawn) | -2.8 | -4 | i | -9* | i | -11* | 40%* | i | 34%* | 92* | i
C=CCOc1c(CCC)cc(CCC)cc1C(N)=O | -2.8 | -13 | i | -9.4* | i | -9.8* | 60%* | i | 32%* | 119* | 0.15*
Cc1cccc(N2CCN(Cc3nc(-c4ccc(F)cc4F)oc3C)CC2)n1 | -2.8 | -23 | i | i | i | i | i | i | i | / | /
CC(C)(c1ccccc1)c1ccc(OCCn2cnc3ccccc3c2=O)cc1 | -0.77 | -10 | i | i | i | -13* | i | i | 40%* | 73* | 0.15*
COc1ccc(NC(=O)C2(c3ccccc3)CCCC2)cc1 | 2.2 | -14 | i | i | i | i | / | / | / | / | /
O=C(Nc1cccc(S(=O)(=O)NC2=NCCC2)c1)c1ccc(C(F)(F)F)cc1 | / | / | / | / | / | i | / | / | / | / | /
CCCCC(=O)NCCc1cc2c(OC)ccc(OC)c2[nH]c1=O | -1.1 | -10 | i | i | i | i | i | i | i | / | /
O=C(c1ccco1)N(CCC(c1ccccc1)c1ccco1)Cc1ccc(F)cc1 (stereo not drawn) | -4.4* | -19 | i | -14* | i | -11* | 66%* | 40%* | 31%* | 95* | 0.15*
CC(C)(C)c1cc(NC(=O)COC(=O)c2nccnc2N)n(-c2ccccc2)n1 | 1.8 | -11 | i | -8.6* | i | -9.1* | 52%* | i | 32%* | 94* | i
CC1=C(C(=O)N2CCCC(N3CCN(c4cccc(C(F)(F)F)c4)CC3)C2)OCCO1 (stereo not drawn) | 0.41 | -10 | i | i | i | i | i | i | i | / | /
Cc1[nH]c2ccc(F)cc2c1CCN(Cc1cccnc1)C(=S)Nc1ccc(F)cc1 | 0.29 | -4 | i | -9.6* | i | -9.5* | i | i | 26%* | 103* | i
N#Cc1c(-c2ccccc2)c(-c2ccccc2)n(Cc2ccco2)c1NC(=O)c1cccs1 | -0.8 | -5 | 6* | -13* | i | -13* | 58%* | i | 42%* | 112* | i
Cc1onc(-c2ccc(Cl)cc2)c1-c1ccnc(SCC(=O)Nc2cc(Cl)cc(Cl)c2)n1 | -0.48 | -6 | 9* | -16* | i | -13* | i | i | 44%* | 101* | 0.15*
O=C(Cc1c(Cl)cccc1Cl)OCC(=O)N1CCc2ccccc2C1 | 0.34 | -12 | i | i | i | i | i | i | i | / | /
Cc1c(C)n(C(=O)CN2CCN(c3ccccc3)CC2)c2ccccc12 | 0.9 | -10 | i | i | i | -10* | i | i | i | 83* | i
Cc1ccc2oc(-c3cccc(NC(=S)NC(=O)/C=C/c4ccco4)c3)nc2c1 | -0.11 | -11 | i | i | i | i | i | i | i | / | /
CC(Nc1nc(-c2ccccc2)nc2ccccc12)c1ccccc1 (stereo not drawn) | 0.45 | -20 | i | -8.9* | i | -11* | i | i | 36%* | 102* | i
Cc1ccc(/C=C2\C(=O)ON=C2c2ccccc2)o1 | -0.51 | -4 | i | i | i | i | / | / | / | / | /
Cc1ccc(Nc2nc(CSc3nnnn3-c3ccccc3)cs2)cc1 | 0.33 | -4 | i | -11* | i | i | 47%* | i | 35%* | 100* | i
CCc1ccc(-c2cc(C)no2)cc1S(=O)(=O)N1CCOc2ccccc21 | -0.5 | -15 | i | -12* | i | -15* | 38%* | i | 42%* | 125* | 0.14*
CCOC(=O)C(CCCOc1cccc(CC)c1)C(=O)OCC | -0.47 | -5 | i | i | i | -10* | i | i | i | 108* | i
c1ccc(COCCN2CCN(CCOCc3ccccc3)CC2)cc1 | 1.9 | -9 | i | i | i | i | / | / | / | / | /
CN(C)c1ccc(S(=O)(=O)N2CCCCC2)cc1NC(=O)CCNC(=O)c1ccccc1Cl | / | / | / | / | / | i | / | / | / | / | /
O=C(NCc1ccccc1)C1(c2ccccc2)CCN(S(=O)(=O)c2ccccc2)CC1 | 0.59 | -3 | i | i | i | i | i | i | i | / | /
SMILES | Kir21 inh | hERG protect | KCNQ1 inh | KCNK9 inh | KCNQ1 act | KCNK3 inh | KCNK9 inh conf | Kir2-1 spec | KCNK9 uninduced | KCNK3 inh conf | KCNK3 noninduced
NNC(=O)c1cc2ccccc2cc1NS(=O)(=O)c1ccccc1 | -1.4 | 0 | i | i | i | i | / | / | / | / | /
CCc1cc(=O)oc2cc(C)cc(OCC(=O)N3CCC(C(=O)NC(C)C)(c4ccccc4)CC3)c12 | 0.08 | -10 | i | -19* | i | -14* | 65%* | i | 26%* | 100* | i
O=C(Nc1ccccc1N1CCN(c2ccc(F)cc2)CC1)c1ccccc1 | -1.5 | -4 | i | -10* | i | -14* | i | i | 29%* | 125* | 0.15*
CN(C(=O)c1ccccc1C(=O)OCC(=O)c1ccc(F)c(F)c1)C1CCCCC1 | / | / | / | / | / | i | / | / | / | / | /
Cc1ccc(NC(=O)C(OC(=O)c2ccccc2Cl)c2ccccc2)cc1Cl (stereo not drawn) | -1.4 | -3 | i | i | i | i | / | / | / | / | /
COc1ccc(C/C(=N\O)c2ccc(OC)cc2)cc1 | -0.49 | -10 | i | i | i | i | i | i | i | / | /
CC(Oc1ccc(Cl)cc1Cl)c1nc(-c2ccc(NC(=O)c3ccco3)cc2)no1 (stereo not drawn) | 1.5 | -10 | i | -13* | i | -8.8* | 53%* | i | 34%* | 121* | 0.15*

Screening results as filed in PubChem BioAssay.
